Reference: ChEMBL document CHEMBL1142492 (J Med Chem, 2008)

Experiments:
[1] = target: Phosphatidylinositol 5-phosphate 4-kinase type-2 beta (Homo sapiens) (UniProt P78356); assay: Inhibition of PIP5K2B at 3 uM
[2] = target: NT-3 growth factor receptor (Homo sapiens) (UniProt Q16288); assay: Inhibition of TRKC at 3 uM
[3] = target: TGF-beta receptor type-1 (Homo sapiens) (UniProt P36897); assay: Inhibition of TGFBR1 at 3 uM
[4] = target: TGF-beta receptor type-2 (Homo sapiens) (UniProt P37173); assay: Inhibition of TGFBR2 at 3 uM
[5] = target: Tyrosine-protein kinase receptor Tie-1 (Homo sapiens) (UniProt P35590); assay: Inhibition of TIE1 at 3 uM
[6] = target: Serine/threonine-protein kinase tousled-like 1 (Homo sapiens) (UniProt Q9UKI8); assay: Inhibition of TLK1 at 3 uM
[7] = target: LIM domain kinase 1 (Homo sapiens) (UniProt P53667); assay: Inhibition of LIMK1 at 3 uM
[8] = target: Vascular endothelial growth factor receptor 1 (Homo sapiens) (UniProt P17948); assay: Inhibition of FLT1 at 3 uM
Procedure, shortened: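 Single-concentration kinase panel scoring: each value is the percentage of enzyme activity remaining relative to a DMSO-only control. An activity statistically indistinct from DMSO control was scored "no hit".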

[9] = target: Glycogen synthase kinase-3 beta (Homo sapiens) (UniProt P49841); assay: Inhibition of GSK3B at 3 uM
[10] = target: Homeodomain-interacting protein kinase 1 (Homo sapiens) (UniProt Q86Z02); assay: Inhibition of HIPK1 at 3 uM
[11] = target: Mitogen-activated protein kinase kinase kinase 3 (Homo sapiens) (UniProt Q99759); assay: Inhibition of MAP3K3 at 3 uM
[12] = target: Dual specificity mitogen-activated protein kinase kinase 2 (Homo sapiens) (UniProt P36507); assay: Inhibition of MEK2 at 3 uM
[13] = target: Dual specificity mitogen-activated protein kinase kinase 4 (Homo sapiens) (UniProt P45985); assay: Inhibition of MEK4 at 3 uM
Dual specificity mitogen-activated protein kinase kinase 4 (Homo sapiens), sequence (P45985 whole entry): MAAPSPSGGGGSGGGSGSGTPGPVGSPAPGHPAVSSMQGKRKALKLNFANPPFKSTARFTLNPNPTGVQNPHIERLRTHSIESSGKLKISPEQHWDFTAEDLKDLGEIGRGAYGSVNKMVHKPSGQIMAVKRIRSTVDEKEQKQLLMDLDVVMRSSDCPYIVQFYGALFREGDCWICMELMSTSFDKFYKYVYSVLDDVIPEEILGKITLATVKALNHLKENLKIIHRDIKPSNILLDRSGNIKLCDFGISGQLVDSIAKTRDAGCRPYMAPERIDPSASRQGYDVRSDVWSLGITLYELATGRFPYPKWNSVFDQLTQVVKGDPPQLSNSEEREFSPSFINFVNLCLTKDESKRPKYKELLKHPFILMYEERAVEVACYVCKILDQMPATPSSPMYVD

[14] = target: Tyrosine-protein kinase Mer (Homo sapiens) (UniProt Q12866); assay: Inhibition of MERTK at 3 uM
[15] = target: Serine/threonine-protein kinase 3 (Homo sapiens) (UniProt Q13188); assay: Inhibition of MST2 at 3 uM
[16] = target: Muscle, skeletal receptor tyrosine-protein kinase (Homo sapiens) (UniProt O15146); assay: Inhibition of MUSK at 3 uM
[17] = target: Serine/threonine-protein kinase Nek1 (Homo sapiens) (UniProt Q96PY6); assay: Inhibition of NEK1 at 3 uM
[18] = target: Serine/threonine-protein kinase Nek7 (Homo sapiens) (UniProt Q8TDX7); assay: Inhibition of NEK7 at 3 uM
[19] = target: Serine/threonine-protein kinase PAK 2 (Homo sapiens) (UniProt Q13177); assay: Inhibition of PAK2 at 3 uM
Serine/threonine-protein kinase PAK 2 (Homo sapiens), sequence (Q13177 whole entry): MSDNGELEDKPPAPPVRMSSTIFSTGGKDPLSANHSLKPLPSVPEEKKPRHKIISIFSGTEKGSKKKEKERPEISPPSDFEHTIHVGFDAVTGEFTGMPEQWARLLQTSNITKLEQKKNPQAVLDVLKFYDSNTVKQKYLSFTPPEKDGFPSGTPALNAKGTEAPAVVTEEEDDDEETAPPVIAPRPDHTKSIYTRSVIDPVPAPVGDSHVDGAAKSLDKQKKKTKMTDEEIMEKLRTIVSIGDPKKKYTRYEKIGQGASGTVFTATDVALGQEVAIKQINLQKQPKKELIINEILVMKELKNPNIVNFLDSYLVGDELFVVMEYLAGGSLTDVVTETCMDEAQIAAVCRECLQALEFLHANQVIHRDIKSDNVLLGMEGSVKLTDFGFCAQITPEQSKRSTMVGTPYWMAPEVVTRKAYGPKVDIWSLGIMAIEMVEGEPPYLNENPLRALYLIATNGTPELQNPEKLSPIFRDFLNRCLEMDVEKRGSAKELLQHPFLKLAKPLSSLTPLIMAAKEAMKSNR

[20] = target: Serine/threonine-protein kinase PAK 5 (Homo sapiens) (UniProt Q9P286); assay: Inhibition of PAK7/PAK5 at 3 uM
[21] = target: Serine/threonine-protein kinase N2 (Homo sapiens) (UniProt Q16513); assay: Inhibition of PKN2 at 3 uM
[22] = target: Protein kinase C delta type (Homo sapiens) (UniProt Q05655); assay: Inhibition of PRKCD at 3 uM
[23] = target: Receptor-interacting serine/threonine-protein kinase 2 (Homo sapiens) (UniProt O43353); assay: Inhibition of RIPK2 at 3 uM
[24] = target: Rho-associated protein kinase 2 (Homo sapiens, UniProt O75116); assay: Inhibition of ROCK2 at 3 uM
[25] = target: Platelet-derived growth factor receptor beta (Homo sapiens) (UniProt P09619); assay: Inhibition of PDGFRB at 3 uM
[26] = target: Phosphatidylinositol 4,5-bisphosphate 3-kinase catalytic subunit beta isoform (Homo sapiens) (UniProt P42338); assay: Inhibition of PIK3CB at 3 uM
Phosphatidylinositol 4,5-bisphosphate 3-kinase catalytic subunit beta isoform (Homo sapiens), sequence (P42338 whole entry, looked up, canonical isoform): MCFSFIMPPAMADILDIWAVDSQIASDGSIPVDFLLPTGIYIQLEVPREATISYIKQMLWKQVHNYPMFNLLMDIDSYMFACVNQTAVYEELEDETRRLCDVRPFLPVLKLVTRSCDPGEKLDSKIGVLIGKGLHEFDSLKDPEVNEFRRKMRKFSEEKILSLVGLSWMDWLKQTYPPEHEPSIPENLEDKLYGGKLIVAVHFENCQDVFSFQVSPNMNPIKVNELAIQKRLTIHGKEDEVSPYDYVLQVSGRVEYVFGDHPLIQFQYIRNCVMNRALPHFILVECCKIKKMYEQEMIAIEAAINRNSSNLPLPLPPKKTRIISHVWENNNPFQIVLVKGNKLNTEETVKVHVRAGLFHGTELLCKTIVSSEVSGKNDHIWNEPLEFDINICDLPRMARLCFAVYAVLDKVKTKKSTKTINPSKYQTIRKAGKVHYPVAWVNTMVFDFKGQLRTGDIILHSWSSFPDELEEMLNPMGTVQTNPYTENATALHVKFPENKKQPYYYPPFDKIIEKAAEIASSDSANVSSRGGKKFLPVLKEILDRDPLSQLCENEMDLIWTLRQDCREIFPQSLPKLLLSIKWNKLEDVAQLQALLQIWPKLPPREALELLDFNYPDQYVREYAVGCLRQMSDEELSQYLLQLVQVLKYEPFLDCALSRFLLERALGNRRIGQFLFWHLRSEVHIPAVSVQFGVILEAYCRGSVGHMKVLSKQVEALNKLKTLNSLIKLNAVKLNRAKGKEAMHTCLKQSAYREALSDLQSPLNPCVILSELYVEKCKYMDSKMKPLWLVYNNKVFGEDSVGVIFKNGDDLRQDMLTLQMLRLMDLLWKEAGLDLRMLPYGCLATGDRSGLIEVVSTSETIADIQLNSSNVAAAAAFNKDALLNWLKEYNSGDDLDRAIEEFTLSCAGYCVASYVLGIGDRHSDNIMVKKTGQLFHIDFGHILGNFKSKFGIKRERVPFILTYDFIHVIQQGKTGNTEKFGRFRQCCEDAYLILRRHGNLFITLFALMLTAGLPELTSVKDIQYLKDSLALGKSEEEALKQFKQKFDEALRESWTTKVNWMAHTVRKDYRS

[27] = target: Mitogen-activated protein kinase kinase kinase 20 (Homo sapiens) (UniProt Q9NYL2); assay: Inhibition of ZAK at 3 uM
[28] = target: Histamine H2 receptor (Homo sapiens) (UniProt P25021); assay: Inhibition of human histamine H2 receptor at 3 uM
Procedure, shortened: (§1)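 Counter-screen binding/enzyme panel at single 3 μM, n=2; results as percent inhibition. Species per target as listed (rat NMDA, GABAA sites; human receptors, transporters; rabbit ACE).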

[29] = target: Neuropeptide Y receptor type 2 (Homo sapiens) (UniProt P49146); assay: Inhibition of human neuropeptide Y Y2 receptor at 3 uM
Neuropeptide Y receptor type 2 (Homo sapiens), sequence (P49146 whole entry): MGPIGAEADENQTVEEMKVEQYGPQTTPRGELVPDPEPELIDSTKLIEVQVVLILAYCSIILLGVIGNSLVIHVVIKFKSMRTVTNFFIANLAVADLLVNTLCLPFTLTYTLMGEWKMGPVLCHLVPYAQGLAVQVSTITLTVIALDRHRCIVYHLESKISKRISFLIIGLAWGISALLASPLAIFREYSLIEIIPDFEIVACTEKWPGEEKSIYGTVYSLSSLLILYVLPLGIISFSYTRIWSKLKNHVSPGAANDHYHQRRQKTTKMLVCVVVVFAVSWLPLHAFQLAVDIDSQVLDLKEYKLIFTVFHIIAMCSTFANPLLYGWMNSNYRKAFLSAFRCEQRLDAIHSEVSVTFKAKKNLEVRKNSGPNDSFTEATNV

[30] = target: hERG (KCNH2) (Homo sapiens, UniProt Q12809); assay: Inhibition of human ERG at 3 uM; procedure, shortened: as §1
hERG (KCNH2), sequence (Q12809 whole entry): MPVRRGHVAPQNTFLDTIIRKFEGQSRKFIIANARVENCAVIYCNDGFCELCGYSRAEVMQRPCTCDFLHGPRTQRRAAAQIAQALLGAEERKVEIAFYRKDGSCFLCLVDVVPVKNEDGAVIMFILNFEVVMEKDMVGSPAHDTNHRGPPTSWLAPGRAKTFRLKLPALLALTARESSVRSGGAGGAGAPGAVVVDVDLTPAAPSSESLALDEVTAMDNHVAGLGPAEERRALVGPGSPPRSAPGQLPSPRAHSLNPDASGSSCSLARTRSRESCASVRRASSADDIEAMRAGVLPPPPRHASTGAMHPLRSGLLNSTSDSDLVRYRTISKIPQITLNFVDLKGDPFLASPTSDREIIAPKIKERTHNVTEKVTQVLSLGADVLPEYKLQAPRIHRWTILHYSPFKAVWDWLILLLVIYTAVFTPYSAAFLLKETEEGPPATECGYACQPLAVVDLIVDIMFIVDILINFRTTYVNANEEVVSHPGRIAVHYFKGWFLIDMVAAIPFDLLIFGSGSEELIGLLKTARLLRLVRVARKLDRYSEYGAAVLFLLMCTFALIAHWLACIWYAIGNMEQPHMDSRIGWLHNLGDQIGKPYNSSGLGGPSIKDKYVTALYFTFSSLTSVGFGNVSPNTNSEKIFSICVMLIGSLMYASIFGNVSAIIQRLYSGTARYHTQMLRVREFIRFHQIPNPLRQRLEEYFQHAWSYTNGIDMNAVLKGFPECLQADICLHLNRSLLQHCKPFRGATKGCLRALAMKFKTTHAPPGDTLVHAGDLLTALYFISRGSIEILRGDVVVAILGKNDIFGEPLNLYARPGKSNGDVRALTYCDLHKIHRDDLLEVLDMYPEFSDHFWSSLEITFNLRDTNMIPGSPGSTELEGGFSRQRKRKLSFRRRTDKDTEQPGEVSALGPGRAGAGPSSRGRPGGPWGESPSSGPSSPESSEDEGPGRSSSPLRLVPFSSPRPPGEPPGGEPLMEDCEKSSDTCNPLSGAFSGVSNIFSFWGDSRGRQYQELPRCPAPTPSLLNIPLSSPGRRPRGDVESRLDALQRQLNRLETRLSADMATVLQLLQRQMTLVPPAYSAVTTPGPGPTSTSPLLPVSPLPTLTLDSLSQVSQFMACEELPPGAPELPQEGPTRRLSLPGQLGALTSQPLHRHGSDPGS

[31] = target: Cyclin-dependent kinase 5 (Homo sapiens) (UniProt Q00535); assay: Inhibition of CDK5 at 3 uM
[32] = target: Cyclin-dependent kinase 9 (Homo sapiens) (UniProt P50750); assay: Inhibition of CDK9 at 3 uM
Cyclin-dependent kinase 9 (Homo sapiens), sequence (P50750 whole entry): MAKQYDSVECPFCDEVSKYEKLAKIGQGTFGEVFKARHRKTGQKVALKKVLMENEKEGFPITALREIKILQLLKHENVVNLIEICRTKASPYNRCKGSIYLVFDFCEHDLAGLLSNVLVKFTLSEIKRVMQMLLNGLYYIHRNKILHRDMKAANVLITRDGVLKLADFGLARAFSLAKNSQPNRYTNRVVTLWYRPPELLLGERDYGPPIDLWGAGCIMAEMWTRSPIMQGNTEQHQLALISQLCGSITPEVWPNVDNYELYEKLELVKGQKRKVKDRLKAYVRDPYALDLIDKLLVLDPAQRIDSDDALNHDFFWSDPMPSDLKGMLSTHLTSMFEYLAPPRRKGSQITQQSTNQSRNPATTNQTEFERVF

[33] = target: Activin receptor type-1B (Homo sapiens) (UniProt P36896); assay: Inhibition of ACVR1B at 3 uM
[34] = target: Activin receptor type-1-like (Homo sapiens) (UniProt P37023); assay: Inhibition of ACVRL1 at 3 uM
[35] = target: Atypical kinase COQ8B, mitochondrial (Homo sapiens) (UniProt Q96D53); assay: Inhibition of ADCK4 at 3 uM
[36] = target: Tyrosine-protein kinase Blk (Homo sapiens) (UniProt P51451); assay: Inhibition of BLK at 3 uM
[37] = target: Bone morphogenetic protein receptor type-1B (Homo sapiens) (UniProt O00238); assay: Inhibition of BMPR1B at 3 uM
[38] = target: Tyrosine-protein kinase BTK (Homo sapiens) (UniProt Q06187); assay: Inhibition of BTK at 3 uM
Tyrosine-protein kinase BTK (Homo sapiens), sequence (Q06187 whole entry): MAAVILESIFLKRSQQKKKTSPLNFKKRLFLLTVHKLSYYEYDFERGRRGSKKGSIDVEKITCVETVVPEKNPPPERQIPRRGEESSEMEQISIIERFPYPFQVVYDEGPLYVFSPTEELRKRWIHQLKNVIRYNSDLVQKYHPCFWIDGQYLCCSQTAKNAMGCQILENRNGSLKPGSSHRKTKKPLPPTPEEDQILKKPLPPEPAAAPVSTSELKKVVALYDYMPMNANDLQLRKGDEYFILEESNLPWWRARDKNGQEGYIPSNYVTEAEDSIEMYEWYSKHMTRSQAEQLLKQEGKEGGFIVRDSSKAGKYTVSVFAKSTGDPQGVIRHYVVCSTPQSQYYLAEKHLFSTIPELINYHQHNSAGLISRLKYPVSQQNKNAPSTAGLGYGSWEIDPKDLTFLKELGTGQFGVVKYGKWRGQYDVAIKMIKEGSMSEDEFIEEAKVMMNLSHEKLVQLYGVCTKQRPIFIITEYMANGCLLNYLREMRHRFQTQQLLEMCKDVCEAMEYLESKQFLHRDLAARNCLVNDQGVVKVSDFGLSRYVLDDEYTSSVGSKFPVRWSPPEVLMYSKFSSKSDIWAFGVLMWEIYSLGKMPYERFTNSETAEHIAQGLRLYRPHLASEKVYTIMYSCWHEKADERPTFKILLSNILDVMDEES

[39] = target: Dual specificity protein kinase CLK1 (Homo sapiens) (UniProt P49759); assay: Inhibition of CLK1 at 3 uM
[40] = target: Sodium-dependent serotonin transporter (Homo sapiens) (UniProt P31645); assay: Inhibition of human SERT at 3 uM
[41] = target: Casein kinase II subunit alpha (Homo sapiens) (UniProt P68400); assay: Inhibition of CSNK2A1 at 3 uM
[42] = target: Calcium/calmodulin-dependent protein kinase type IV (Homo sapiens) (UniProt Q16566); assay: Inhibition of CAMK4 at 3 uM
Calcium/calmodulin-dependent protein kinase type IV (Homo sapiens), sequence (Q16566 whole entry): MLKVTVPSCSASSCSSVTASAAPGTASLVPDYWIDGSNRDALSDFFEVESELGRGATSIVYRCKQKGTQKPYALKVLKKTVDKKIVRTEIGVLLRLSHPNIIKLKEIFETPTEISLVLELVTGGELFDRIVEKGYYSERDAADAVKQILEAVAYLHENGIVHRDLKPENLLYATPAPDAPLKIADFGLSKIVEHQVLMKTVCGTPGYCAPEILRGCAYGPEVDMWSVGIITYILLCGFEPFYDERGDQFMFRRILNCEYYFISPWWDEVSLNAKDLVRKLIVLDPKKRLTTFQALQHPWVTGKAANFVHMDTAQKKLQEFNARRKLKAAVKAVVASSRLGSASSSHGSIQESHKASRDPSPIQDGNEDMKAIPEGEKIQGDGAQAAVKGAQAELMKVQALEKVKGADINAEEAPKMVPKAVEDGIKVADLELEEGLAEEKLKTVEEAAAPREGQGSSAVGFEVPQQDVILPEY

[43] = target: Epidermal growth factor receptor (Homo sapiens) (UniProt P04626+P00533+Q15303+P21860); assay: Inhibition of EGFR E746-A750del mutant at 3 uM; type: protein assay
[44] = species on record: Rattus norvegicus; details: 3 uM
[45] = species on record: Oryctolagus cuniculus; details: 3 uM
[46] = target: Mitogen-activated protein kinase kinase kinase 12 (DLK) (Homo sapiens) (UniProt Q12852); assay: Inhibition of DLK at 3 uM

CN(C)CCOc1cc(-c2cn[nH]c2)ccc1NC(=O)C1COc2ccccc2O1 (stereo unspecified) [SR-3677]
inhibition [1]: < 10%
inhibition [2]: < 10%
inhibition [3]: < 10%
inhibition [4]: < 10%
inhibition [5]: < 10%
inhibition [6]: < 10%
inhibition [7]: < 10%
inhibition [8]: < 10%
inhibition [9]: < 10%
inhibition [10]: < 10%
inhibition [11]: < 10%
inhibition [12]: < 10%
inhibition [13]: < 10%
inhibition [14]: < 10%
inhibition [15]: < 10%
inhibition [16]: < 10%
inhibition [17]: < 10%
inhibition [18]: < 10%
inhibition [19]: < 10%
inhibition [20]: < 10%
inhibition [21]: < 10%
inhibition [22]: < 10%
inhibition [23]: < 10%
inhibition [24]: 99.6%
inhibition [25]: < 10%
inhibition [26]: < 10%
inhibition [27]: < 10%
inhibition [28]: 1%
inhibition [29]: 0%
inhibition at 3 µM [30]: 31%
inhibition [31]: < 10%
inhibition [32]: < 10%
inhibition [33]: < 10%
inhibition [34]: < 10%
inhibition [35]: < 10%
inhibition [36]: < 10%
inhibition [37]: < 10%
inhibition [38]: < 10%
inhibition [39]: 94.9%
inhibition [40]: 3%
inhibition [41]: < 10%
inhibition [42]: < 10%
inhibition [43]: < 10%
inhibition [44]: -4%
inhibition [45]: 4%
inhibition [46]: < 10%
